Format in all cases: functional
Experiment [1] in a line: Concentration required to cause a microscopically detectable alteration of normal ESM cell morphology. Particulars: Homo sapiens.
Experiment [2] is described as follows: Concentration required to reduce HSV-1 thymidine kinase deficient (TK-)(VMW 1837) induced cytopathogenicity in by 50% ESM(embryonic skin muscle) cell cultures. The note with it: Homo sapiens. Put shortly:
(§1)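 Embryonic skin muscle (ESM) cell cultures were infected at a virus input of 100 CCID50, where 1 CCID50 is the infective dose for 50% of cultures. Endpoint: concentration reducing virus-induced cytopathogenicity by 50%.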
(Cytopathic effects are the visible damage that an infection or toxin causes in cultured cells.)

Experiment [3] in a line: Concentration required to reduce HSV-1(KOS) induced cytopathogenicity by 50% in ESM(embryonic skin muscle) cell cultures. The note with it: Homo sapiens. Put shortly: as §1
The nature of experiment [4]: Concentration required to reduce HSV-2(G) induced cytopathogenicity by 50% in ESM(embryonic skin muscle) cell cultures. Particulars: Homo sapiens. Put shortly: as §1
Experiment [5] is described as follows: Concentration required to reduce vaccinia virus(VV) induced cytopathogenicity by 50% in ESM(embryonic skin muscle) cell cultures. The note with it: Homo sapiens. Put shortly: as §1
The nature of experiment [6]: Concentration required to reduce vesicular stomatitis virus(VSV) induced cytopathogenicity by 50% in ESM(embryonic skin muscle) cell cultures. Particulars: Homo sapiens. Put shortly: as §1
Experiment [7] deals with HEL. The experiment can be described thus: Concentration required to reduce human embryonic lung (HEL) cell growth by 50%. Particulars: read-out: MCC.
The subject of experiment [8] is HEL. The experiment can be described thus: Concentration required to reduce CMV(AD-169) plaque formation by 50% in human embryonic lung (HEL) cell cultures. Put shortly:
(§2)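 Human embryonic lung (HEL) cell cultures were infected with 20 or 100 plaque forming units of CMV, as specified per column. Endpoint: concentration reducing plaque formation by 50%.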

In experiment [9] the test system is HEL. The experiment in a line: Concentration required to reduce CMV(Davis) plaque formation by 50% at 20 plaque forming units(PFU) in human embryonic lung (HEL) cell cultures. The essentials: as §2
Experiment [10] has as its system HEL. The experiment can be described thus: Concentration required to reduce CMV (Davis) plaque formation by 50% at 100 plaque forming units(PFU) in human embryonic lung (HEL) cell cultures. The essentials: as §2
In experiment [11] the test system is HEL. The experiment in a line: Concentration required to reduce VZV-07/1-TK- plaque formation by 50% in human embryonic lung (HEL) cell cultures.
Experiment [12] relates to HEL. The experiment in a line: Concentration required to reduce varicella zoster virus(VZV)OKA plaque formation by 50% at 20 plaque forming units(PFU) in human embryonic lung (HEL) cell cultures.
The subject of experiment [13] is HEL. The experiment can be described thus: Concentration required to reduce varicella zoster virus (VZV)YS-TK-PFU plaque formation by 50% in human embryonic lung (HEL) cell cultures.
The nature of experiment [14]: Concentration required to reduce HSV-1 thymidine kinase deficient (TK-)(B2006) induced cytopathogenicity by 50% in ESM(embryonic skin muscle) cell cultures. The note with it: Homo sapiens. Put shortly: as §1
The test system of experiment [15] is HEL. The experiment can be described thus: Concentration required to reduce VZV-YS/R-TK- plaque formation by 50% in human embryonic lung (HEL) cell cultures.

SMILES strings stand for the structures. In brackets after ≈: the same amount, converted by molar mass.

This is an account of results in ChEMBL document CHEMBL1126074, “(+-)-carbocyclic 5'-nor-2'-deoxyguanosine and related purine derivatives: synthesis and antiviral properties” (1992).

In the case of `Nc1ncnc2c1ncn2[C@H]1C[C@@H](O)[C@@H](O)C1`, the MCC in experiment [1] was greater than 400 µg/mL. Besides, the MIC in experiment [2] is 100 µg/mL (≈ 425 µM); in experiment [3], greater than 200 µg/mL; in experiment [4], greater than 200 µg/mL; in experiment [5], greater than 100 µg/mL; in experiment [6] it was greater than 200 µg/mL; against HEL [8], 200 µg/mL (≈ 850 µM). Moreover, the MIC against HEL [9] stood at 200 µg/mL (≈ 850 µM); against HEL [10], 200 µg/mL (≈ 850 µM); in the experiment on HEL [11] it was 24 µg/mL (≈ 102 µM); against HEL [12], 24 µg/mL (≈ 102 µM); with HEL [13], 25 µg/mL (≈ 106 µM); in experiment [14] it was 70 µg/mL (≈ 298 µM). Moreover, the MIC against HEL [15] is 47 µg/mL (≈ 200 µM). For the same compound, the CC50 (50% cell growth inhibitory concentration) with HEL [7] was 110 µg/mL (≈ 468 µM).
`Nc1nc(O)c2ncn([C@H]3C[C@@H](O)[C@@H](O)C3)c2n1` displayed an MCC in [1] greater than 400 µg/mL. In addition, the MIC in [2] was 150 µg/mL (≈ 597 µM); in experiment [3], 300 µg/mL (≈ 1190 µM); in [4], 300 µg/mL (≈ 1190 µM); in [5], 300 µg/mL (≈ 1190 µM); in [6] it was greater than 400 µg/mL; in the experiment with HEL [8], 250 µg/mL (≈ 995 µM). Also, the MIC came to 270 µg/mL (≈ 1070 µM) against HEL [9]; 250 µg/mL (≈ 995 µM) in the experiment with HEL [10]; 164 µg/mL (≈ 653 µM) with HEL [11]; 90 µg/mL (≈ 358 µM) in the experiment with HEL [12]; 91 µg/mL (≈ 362 µM) against HEL [13]; 300 µg/mL (≈ 1190 µM) in experiment [14]. This compound had an MIC in the experiment on HEL [15] of 192 µg/mL (≈ 764 µM). Moreover, the CC50 (50% cell growth inhibitory concentration) with HEL [7] worked out at 196 µg/mL (≈ 780 µM).
Consider `Nc1nc(N)c2ncn([C@H]3C[C@@H](O)[C@@H](O)C3)c2n1`, for which the MCC in experiment [1] is greater than 400 µg/mL. Moreover, the MIC is 150 µg/mL (≈ 599 µM) in [2]; greater than 200 µg/mL in experiment [3]; 200 µg/mL (≈ 799 µM) in [4]; greater than 150 µg/mL in [5]; greater than 200 µg/mL in [6]; 70 µg/mL (≈ 280 µM) against HEL [8]. Moreover, the MIC came out at 70 µg/mL (≈ 280 µM) in the experiment with HEL [9]; 70 µg/mL (≈ 280 µM) against HEL [10]; 70 µg/mL (≈ 280 µM) against HEL [11]; 70 µg/mL (≈ 280 µM) in the experiment with HEL [12]; 200 µg/mL (≈ 799 µM) in the experiment with HEL [13]; 100 µg/mL (≈ 400 µM) in experiment [14]. The compound further registered an MIC in the experiment with HEL [15] of 89 µg/mL (≈ 356 µM). The CC50 (50% cell growth inhibitory concentration) in the experiment with HEL [7] came to 139 µg/mL (≈ 555 µM).
Take `O=c1[nH]c(=O)n([C@H]2C[C@H](O)[C@@H](CO)O2)cc1/C=C/Br` [BRIVUDINE]: the MCC in experiment [1] was greater than 400 µg/mL. For the same compound, the MIC was 10 µg/mL (≈ 30 µM) in experiment [2]; 0.07 µg/mL (≈ 0.21 µM) in [3]; 10 µg/mL (≈ 30 µM) in [4]; 1 µg/mL (≈ 3 µM) in [5]; greater than 400 µg/mL in experiment [6]; greater than 10 µg/mL against HEL [11]. Also, the MIC with HEL [12] was 0.001 µg/mL (≈ 0.003 µM); in the experiment on HEL [13], 0.0007 µg/mL (≈ 0.0021 µM); in [14] it was 100 µg/mL (≈ 300 µM); against HEL [15] it was greater than 10 µg/mL.
As for `Nc1nc2c(ncn2COC(CO)CO)c(=O)[nH]1` [GANCICLOVIR], the MIC turned out to be 0.8 µg/mL (≈ 3.13 µM) in the experiment on HEL [9], 0.3 µg/mL (≈ 1.18 µM) with HEL [10] and 3 µg/mL (≈ 11.8 µM) with HEL [12].
Regarding `NC(=O)c1ncn([C@@H]2O[C@H](CO)[C@@H](O)[C@H]2O)n1` [RIBAVIRIN], the MCC in experiment [1] was greater than 400 µg/mL. In addition, the MIC in experiment [2] is 40 µg/mL (≈ 164 µM); in experiment [3] it was greater than 400 µg/mL; in experiment [4], greater than 400 µg/mL; in experiment [5], 70 µg/mL (≈ 287 µM); in experiment [6], 150 µg/mL (≈ 614 µM); in [14], 300 µg/mL (≈ 1230 µM).
